# This is a sample that favours compounds with a hit; in the whole collection about 9.6% have one here.
# HCT116 PTEN-null: growth suppression of PTEN-null HCT116, primary screen, cell-based, CellTiter-Glo. AID 827, 2007. viability, % at 10 µM. 140,000 compounds, 1.2% hits. HCT116 PTEN-null viability, 60 h; active compounds read low;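 active = viability at or below a set limit, 4 SD under the median of all tested compounds, cut at about 3.7% in these data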;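 also: PTEN knockout HCT116 line with beta catenin targeted HCT116 as companion control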
# PMI act satM6P: human PMI activators, high substrate, primary screen, biochemical, fluorescence intensity, near-saturating mannose 6-phosphate; activation factor at 20 µM; 190,000 compounds, 0.34% hits; AID 1216, 2008; Mannose-6-phosphate isomerase (Homo sapiens), P34949; coupled PMI enzyme assay, resazurin fluorescence, 20 min; active compounds read high; 1 = untreated enzyme, 0 = substrate-free blank;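 active = activation factor of 2 or more at 20 µM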
# Target sequence (P34949 whole entry, looked up): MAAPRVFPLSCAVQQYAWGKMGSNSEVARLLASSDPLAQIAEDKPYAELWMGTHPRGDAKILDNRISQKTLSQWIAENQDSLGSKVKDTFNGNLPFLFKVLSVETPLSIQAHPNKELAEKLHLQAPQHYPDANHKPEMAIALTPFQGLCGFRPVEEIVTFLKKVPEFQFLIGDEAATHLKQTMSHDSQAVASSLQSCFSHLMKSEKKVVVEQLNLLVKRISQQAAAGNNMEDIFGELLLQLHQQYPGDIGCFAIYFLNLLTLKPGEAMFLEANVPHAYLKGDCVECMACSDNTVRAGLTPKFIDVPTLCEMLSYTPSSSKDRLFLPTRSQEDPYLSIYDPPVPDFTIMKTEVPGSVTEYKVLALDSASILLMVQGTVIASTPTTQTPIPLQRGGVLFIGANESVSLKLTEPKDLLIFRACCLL
#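 Test system – human PMI in coupled enzyme assay · Timing – 20 min incubation at room temperature · Detection – Diaphorase-driven resazurin-to-resorufin fluorescence, excitation 544, emission 590 nm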
# PMI act: activators of human PMI, primary screen, biochemical, fluorescence intensity, near-Km mannose 6-phosphate; purified human PMI, coupled resazurin fluorescence, 20 min; active compounds read high; 1 = vehicle control, 0 substrate-free wells; Mannose-6-phosphate isomerase (Homo sapiens), P34949; activation factor at 20 µM; 190,000 compounds, 0.005% hits;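 active = activation factor of 2 or more at 20 µM, relative to plate controls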
# L major viab: Leishmania major promastigote growth inhibition, primary screen | AID 1063, 2008 | inhibition, % at 10 µM | Leishmania major promastigotes, resazurin fluorescence viability | 200,000 compounds, 9% hits; in the data active = inhibition above about 50%;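 also: promastigotes grown with compound for 44 hours at 28 °C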
# HCT116 bCat-KO: primary screen for growth suppressors in beta-catenin knockout HCT116 cells (colon tumor, human); HCT116 beta-catenin knockout viability, CellTiter-Glo, 60 h; active compounds read low; AID 818, 2007; viability, % at 10 µM; 140,000 compounds, 1.5% hits;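 active = viability at or under a set limit, the compound median less 4 SD, cut at about 6% in these data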
# Numbers stand for hits; - = inactive; . = no result shown.
SMILES,HCT116 PTEN-null,PMI act satM6P,PMI act,L major viab,HCT116 bCat-KO
Cc1nc(N2CCC(C)CC2)c2c(C)c(C(=O)Nc3ccc(C)c(F)c3)sc2n1,.,-,-,-,.
O=C1CC(c2ccc(F)cc2)CC(O)=C1C=NCCN1CCN(C(=O)Nc2ccccc2)CC1 (stereo not drawn),-,-,-,-,-
Cc1ccc(-n2c(N)c(S(=O)(=O)c3ccccc3)c3nc4ccccc4nc32)cc1,.,-,-,57,.
CC(C)c1ccc(NC(=S)NC2CCN(Cc3ccccc3)CC2)cc1,-,-,-,92,-
COCCC(=O)N(Cc1ccc2c(c1)OCO2)C(C(=O)NC1CCCCC1)c1ccncc1 (stereo not drawn),-,-,-,-,-
COc1ccc2ccccc2c1C(=O)/C=C\c1ccoc1,-,-,-,-,-
Cc1ccc(CNC(=O)C2CCCN(C(=O)N(C)C)C2)cc1 (stereo not drawn),-,-,-,86,-
C/C(=N\NC(=O)C(N)=O)c1cccc([N+](=O)[O-])c1,.,-,-,-,.
NC(=O)Cn1c2[n+](c3ccccc31)CC(O)CS2 (stereo not drawn),-,-,-,-,-
CCOCCCNC(=O)c1c[nH]c2c(CC)cccc2c1=O,.,-,-,-,.
Cc1cc(C(=O)N/N=C/c2cc(Br)cc(Br)c2OC(=O)c2ccccc2)n[nH]1,-,-,-,81.2,5.1
O=C(NCc1ccco1)C1CCCN1C(=O)Nc1cccc(Cl)c1 (stereo not drawn),.,-,-,-,.
COc1ccc(N(CC(=O)NCCSCc2ccco2)S(=O)(=O)c2ccccc2)cc1,.,-,-,-,.
Cc1csc(NC(=O)c2cc(-c3ccccc3)nc3ccccc23)n1,-,-,-,-,-
COc1ccc(C(=O)OCCNC(=O)c2c(Cl)nc3ccccn23)cc1,-,-,-,-,-
CC(C)(c1ccccc1)c1ccc(OCC(O)CNC2CCN(Cc3ccccc3)CC2)cc1 (stereo not drawn),.,-,-,101,.
COCCn1nnnc1C(c1cc2cc(OC)ccc2[nH]c1=O)N1CCC(Cc2ccccc2)CC1 (stereo not drawn),2.7,-,-,50.3,3.0
O=C(CCSc1nc(-c2ccco2)cc(C(F)(F)F)n1)N1CCCc2ccccc21,-,-,-,76,-
Fc1ccccc1COc1ccc2ccccc2c1CNc1nn[nH]n1,.,-,-,-,.
CC1(C)C(=O)OC(C(=O)c2ccccc2)C2(CCCCC2)C1=O (stereo not drawn),-,-,-,-,-
CCn1c2ccccc2c2cc(NC(=O)CSc3nnc(-c4ccccc4)o3)ccc21,-,-,-,85,-
CC(C)C1C(C#N)=C(N)Oc2n[nH]c(-c3cccs3)c21 (stereo not drawn),-,-,-,-,-
Cc1cc(O)c(/C=N/Nc2ccc(Cl)cc2)c(=O)o1,-,2.1,-,98,-
COc1ccccc1NC(=O)Nc1cc(NC(=O)Nc2ccccc2OC)c(C)nc1C,-,-,-,64,-
N/C(COc1ccccc1)=N\NC(=O)c1cccnc1Oc1ccccc1,-,-,-,-,-
SMILES,HCT116 PTEN-null,PMI act satM6P,PMI act,L major viab,HCT116 bCat-KO
Brc1ccc(Nc2nc(-c3cccnc3)cs2)cc1,.,-,-,-,.
O=C(Nc1ncccc1Cl)c1cccc(F)c1,-,-,-,-,-
O=C(CSc1ccc(-c2cccs2)nn1)Nc1ccccc1,.,-,-,-,.
C=CCNC(=S)N/N=C(\C)c1ccccn1,-,-,-,100,-
COC(=O)c1ccc(NC(=O)Cc2ccc(F)cc2)cc1,.,-,-,67.9,.
CCCCC(CC)Cn1c2nc3ccccc3nc2c2c(=N)oc(C)nc21 (stereo not drawn),2.5,-,-,-,4.5
CCOc1ccc2c(c1)C(C)=CC(C)(C)N2C(=O)Nc1ccccc1,-,-,-,50.5,-

# Screening results: PubChem BioAssay, several laboratories
